According to paper PMC4115637 (Pharmacology Research & Perspectives, 2014):
Numbering of substitutions follows the chain as printed.

Legend:
Assay type in all cases: cell-based
human TRPV3 [1] = target: T1, human TRPV3 (Homo sapiens, UniProt Q8NET8); experiment: Whole-cell recordings in TRPV3-overexpressing HEK-293 cells; conditions: 250 μmol/L, 500 μmol/L, 1 mmol/L; negative holding potential
T1 sequence (Q8NET8 1-790): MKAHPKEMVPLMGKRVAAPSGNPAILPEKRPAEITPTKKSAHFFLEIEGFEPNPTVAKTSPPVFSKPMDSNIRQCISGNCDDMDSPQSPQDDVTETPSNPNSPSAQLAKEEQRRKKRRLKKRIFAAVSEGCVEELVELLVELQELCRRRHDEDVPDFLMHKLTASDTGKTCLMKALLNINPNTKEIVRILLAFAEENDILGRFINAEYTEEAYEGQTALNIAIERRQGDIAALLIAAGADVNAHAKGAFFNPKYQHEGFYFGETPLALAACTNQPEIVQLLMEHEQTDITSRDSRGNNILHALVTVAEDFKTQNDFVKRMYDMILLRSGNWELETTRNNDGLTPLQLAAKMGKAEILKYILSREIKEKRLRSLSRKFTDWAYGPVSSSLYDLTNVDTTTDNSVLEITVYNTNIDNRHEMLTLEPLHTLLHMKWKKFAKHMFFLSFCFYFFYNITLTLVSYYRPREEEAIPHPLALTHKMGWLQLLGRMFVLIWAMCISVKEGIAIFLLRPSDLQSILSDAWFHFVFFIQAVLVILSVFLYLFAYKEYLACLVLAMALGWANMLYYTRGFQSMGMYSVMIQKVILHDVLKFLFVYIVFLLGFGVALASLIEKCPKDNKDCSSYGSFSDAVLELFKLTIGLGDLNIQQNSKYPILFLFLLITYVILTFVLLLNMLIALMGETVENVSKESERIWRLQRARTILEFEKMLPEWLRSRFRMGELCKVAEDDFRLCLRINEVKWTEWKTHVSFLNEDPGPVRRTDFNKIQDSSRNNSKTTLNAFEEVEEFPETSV
Procedure, shortened: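 HEK-293 cells stably overexpressing human TRPV3 were plated on concanavalin A-coated coverslips and used within 24 h. Whole-cell voltage clamp at −60 or −70 mV with 3–5 MΩ pipettes. External saline: NaCl/KCl/MgCl2/HEPES/glucose/2 mmol/L CaCl2, pH 7.4. CsCl/EGTA internal, pH 7.3. Test compound was perfused or injected, with a fresh cell for each recording. Peak versus basal inward current was compared by one-tailed paired t-test.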

TRPV3-R696K = target: T2, TRPV3-R696K (Homo sapiens, UniProt Q8NET8, R696K); experiment: Calcium flux in HEK-293 cells transiently transfected with TRPV3-R696K; conditions: 100 μmol/L carvacrol, 100 μmol/L 2-APB, 100 and 200 μmol/L drofenine
T2 sequence (Q8NET8 1-790 R696K): T1 sequence (Q8NET8 1-790) with R696K

TRPV3 in HaCaT cells = target: T3, TRPV3 in HaCaT cells (Homo sapiens, UniProt Q8NET8); experiment: Calcium flux in HaCaT cells
T3 sequence (Q8NET8 1-790): T1 sequence (Q8NET8 1-790)

human TRPV2 = target: T4, human TRPV2 (Homo sapiens, UniProt Q9Y5S1); experiment: Calcium flux in HEK-293 cells overexpressing TRPV2; conditions: concentrations up to 1 mmol/L
T4 sequence (Q9Y5S1 1-764): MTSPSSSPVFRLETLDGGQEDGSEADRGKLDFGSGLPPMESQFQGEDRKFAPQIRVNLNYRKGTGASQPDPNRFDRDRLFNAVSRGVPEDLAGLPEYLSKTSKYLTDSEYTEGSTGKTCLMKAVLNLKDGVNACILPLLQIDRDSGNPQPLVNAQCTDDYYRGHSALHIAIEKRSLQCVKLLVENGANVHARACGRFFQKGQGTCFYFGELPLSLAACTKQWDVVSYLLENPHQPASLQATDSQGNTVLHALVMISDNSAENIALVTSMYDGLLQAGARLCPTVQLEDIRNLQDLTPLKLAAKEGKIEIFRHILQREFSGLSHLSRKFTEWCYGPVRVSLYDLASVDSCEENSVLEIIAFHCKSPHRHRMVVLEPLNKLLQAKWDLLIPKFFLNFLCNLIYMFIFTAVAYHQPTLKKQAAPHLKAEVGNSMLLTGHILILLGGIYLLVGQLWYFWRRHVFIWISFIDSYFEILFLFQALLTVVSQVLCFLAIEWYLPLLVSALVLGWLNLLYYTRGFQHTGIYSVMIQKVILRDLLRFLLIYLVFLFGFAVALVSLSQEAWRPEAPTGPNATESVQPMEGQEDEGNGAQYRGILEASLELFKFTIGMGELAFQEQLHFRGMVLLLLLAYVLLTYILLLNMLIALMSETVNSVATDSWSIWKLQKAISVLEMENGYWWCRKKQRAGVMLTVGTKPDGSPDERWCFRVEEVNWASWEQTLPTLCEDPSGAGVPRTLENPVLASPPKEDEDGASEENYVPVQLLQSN

human TRPM8 = human TRPM8 (Homo sapiens, UniProt Q7Z2W7); experiment: Calcium flux in HEK-293 cells overexpressing TRPM8; conditions: concentrations up to 1 mmol/L
human TRPV3 [2] = target: T1, human TRPV3; experiment: Calcium flux in TRPV3 overexpressing HEK-293 cells; conditions: HEK-293 cells overexpressing TRPV3

human TRPM8, sequence (Q7Z2W7 whole entry): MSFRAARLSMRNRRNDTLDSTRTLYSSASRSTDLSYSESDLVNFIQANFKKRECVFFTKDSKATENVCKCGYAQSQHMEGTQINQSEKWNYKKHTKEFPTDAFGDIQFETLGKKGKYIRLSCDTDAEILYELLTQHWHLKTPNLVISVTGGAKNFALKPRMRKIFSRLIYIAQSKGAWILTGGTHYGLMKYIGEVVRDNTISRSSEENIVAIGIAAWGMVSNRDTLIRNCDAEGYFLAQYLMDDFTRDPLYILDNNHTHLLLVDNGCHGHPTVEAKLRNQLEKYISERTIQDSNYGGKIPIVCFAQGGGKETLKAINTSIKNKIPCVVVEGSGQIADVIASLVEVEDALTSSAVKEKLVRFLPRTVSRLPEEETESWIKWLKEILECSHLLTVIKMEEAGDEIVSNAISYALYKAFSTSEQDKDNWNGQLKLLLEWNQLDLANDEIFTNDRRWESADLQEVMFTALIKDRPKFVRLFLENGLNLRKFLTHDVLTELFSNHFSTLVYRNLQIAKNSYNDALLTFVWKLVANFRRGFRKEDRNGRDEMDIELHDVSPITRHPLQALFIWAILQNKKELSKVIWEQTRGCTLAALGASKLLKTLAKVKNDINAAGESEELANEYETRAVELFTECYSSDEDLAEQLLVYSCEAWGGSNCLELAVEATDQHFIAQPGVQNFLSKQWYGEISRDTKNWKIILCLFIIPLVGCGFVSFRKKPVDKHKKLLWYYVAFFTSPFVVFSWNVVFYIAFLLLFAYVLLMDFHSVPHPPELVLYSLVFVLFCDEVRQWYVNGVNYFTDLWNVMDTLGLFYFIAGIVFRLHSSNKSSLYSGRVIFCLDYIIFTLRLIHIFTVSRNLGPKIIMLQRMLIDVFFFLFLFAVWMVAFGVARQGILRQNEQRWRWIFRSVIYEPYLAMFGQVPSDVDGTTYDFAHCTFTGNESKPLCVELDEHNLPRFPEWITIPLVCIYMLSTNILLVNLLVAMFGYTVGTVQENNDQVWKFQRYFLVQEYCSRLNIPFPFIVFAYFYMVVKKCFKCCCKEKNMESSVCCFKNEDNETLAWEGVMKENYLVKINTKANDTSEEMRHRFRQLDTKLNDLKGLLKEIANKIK

inward currents (human TRPV3 [1]): dose-dependently induced inward currents
calcium flux in TRPV3-R696K (TRPV3-R696K): diminished-to-no-function
EC50 (TRPV3 in HaCaT cells): 605 µM
maximum change in fluorescence relative to ionomycin (TRPV3 in HaCaT cells; HaCaT cells): ~80%
activation of TRPV2 (human TRPV2): not observed
activation of TRPM8 (human TRPM8): not observed
lowest concentration with detectable change in TRPV3 activity (human TRPV3 [2]): ~30 µmol/L
SMILES: CCN(CC)CCOC(=O)C(c1ccccc1)C1CCCCC1 (stereo not shown) [drofenine]
